Columns and labels:
[1] = Selectivity ratio of pLC50 for mouse primary glial cells to pLC50 for human THLE2 cells; format: ADME, cell-based; details: mouse primary glial cells versus THLE2 cells
[2] = target: cGMP-specific 3',5'-cyclic phosphodiesterase (Homo sapiens, UniProt O76074); experiment: Inhibition of full length recombinant human N-terminal GST-tagged PDE5A1 expressed in baculovirus infected Sf9 cells using cGMP as substrate after 30 mins by HTRF assay
Histone deacetylase 1 = Histone deacetylase 1 (Homo sapiens, UniProt Q13547); experiment: Inhibition of full length recombinant human C-terminal His/Flag-tagged HDAC1 expressed in baculovirus infected Sf9 cells using fluorogenic HDAC substrate after 30 mins by fluorescence analysis
Outline: (§1)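 Full-length human recombinant HDAC1 (0.4 μg/mL final), HDAC2 (1.5 μg/mL), HDAC3/NCOR2 (0.1 μg/mL) or HDAC6 (3.6 μg/mL) with 10 μM fluorogenic acetyl-lysine substrate and 0.1 mg/mL BSA, 1% DMSO, 30 min at 37 °C; lysine developer 20 min at room temperature; fluorescence ex 355/em 460 nm. Vehicle = positive control, no enzyme = negative; IC50 from curve fit.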

Histone deacetylase 2 = Histone deacetylase 2 (Homo sapiens, UniProt Q92769); experiment: Inhibition of full length recombinant human C-terminal His-tagged HDAC2 expressed in baculovirus infected Sf9 cells using fluorogenic HDAC substrate after 30 mins by fluorescence analysis; outline: as §1
[3] = target: Histone deacetylase 3/Nuclear receptor corepressor 2 (HDAC3/NCoR2) (Homo sapiens, UniProt O15379); experiment: Inhibition of full length recombinant human C-terminal His-tagged HDAC3/N-terminal GST-tagged NCOR2 (395 to 489 residues) expressed in baculovirus infected Sf9 cells using fluorogenic HDAC substrate after 30 mins by fluorescence analysis
[4] = target: T1, Protein deacetylase HDAC6 (Homo sapiens, UniProt Q9UBN7); experiment: Inhibition of full length recombinant human N-terminal GST tagged HDAC6 expressed in baculovirus infected Sf9 cells using fluorogenic HDAC substrate after 30 mins by fluorescence analysis; outline: as §1
T1 sequence (Q9UBN7 whole entry): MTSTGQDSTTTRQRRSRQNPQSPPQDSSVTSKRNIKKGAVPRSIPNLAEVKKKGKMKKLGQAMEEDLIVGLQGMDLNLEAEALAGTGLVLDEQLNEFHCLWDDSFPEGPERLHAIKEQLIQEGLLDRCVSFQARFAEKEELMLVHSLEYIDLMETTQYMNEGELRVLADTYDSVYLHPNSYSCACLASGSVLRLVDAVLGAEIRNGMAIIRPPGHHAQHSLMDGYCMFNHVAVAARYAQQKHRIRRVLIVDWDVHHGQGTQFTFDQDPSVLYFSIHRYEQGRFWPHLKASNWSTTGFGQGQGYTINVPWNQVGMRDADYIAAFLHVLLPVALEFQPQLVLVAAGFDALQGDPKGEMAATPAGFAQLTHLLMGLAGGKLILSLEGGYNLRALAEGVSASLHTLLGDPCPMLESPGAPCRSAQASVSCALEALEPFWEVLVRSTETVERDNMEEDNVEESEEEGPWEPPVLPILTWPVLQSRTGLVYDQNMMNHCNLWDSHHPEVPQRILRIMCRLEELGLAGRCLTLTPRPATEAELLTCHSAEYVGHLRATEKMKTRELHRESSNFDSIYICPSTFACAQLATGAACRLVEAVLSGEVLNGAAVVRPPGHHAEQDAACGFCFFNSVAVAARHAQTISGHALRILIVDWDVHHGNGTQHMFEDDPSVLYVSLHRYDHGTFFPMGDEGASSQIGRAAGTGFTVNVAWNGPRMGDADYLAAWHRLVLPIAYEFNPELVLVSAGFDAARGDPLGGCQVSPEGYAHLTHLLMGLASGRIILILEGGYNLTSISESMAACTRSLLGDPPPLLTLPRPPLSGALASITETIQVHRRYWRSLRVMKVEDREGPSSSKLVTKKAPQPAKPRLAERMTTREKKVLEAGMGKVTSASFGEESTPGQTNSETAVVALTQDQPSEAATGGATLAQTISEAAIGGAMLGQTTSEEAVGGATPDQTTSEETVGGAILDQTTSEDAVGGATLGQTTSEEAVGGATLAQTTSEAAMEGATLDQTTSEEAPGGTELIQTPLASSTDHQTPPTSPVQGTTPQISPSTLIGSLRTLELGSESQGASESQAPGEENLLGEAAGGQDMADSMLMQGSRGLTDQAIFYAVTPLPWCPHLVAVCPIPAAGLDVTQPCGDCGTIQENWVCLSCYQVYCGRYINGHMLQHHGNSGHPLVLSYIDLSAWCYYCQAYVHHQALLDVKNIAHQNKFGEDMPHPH

[5] = Selectivity ratio of pIC50 for full length recombinant human N-terminal GST tagged HDAC6 expressed in baculovirus infected Sf9 cells to pIC50 for full length recombinant human C-terminal His/Flag-tagged HDAC1 expressed in baculovirus infected Sf9 cells
[6] = Cytotoxicity against human THLE2 cells assessed as reduction in cell viability after 72 hrs by ATP Vialight assay; format: toxicity, cell-based, THLE-2; details: read-out: LC50
Outline: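 Immortalized human liver THLE-2 cells in BEGM with 0.7 μg/mL phosphoethanolamine, 0.5 ng/mL EGF, antibiotics and 10% FBS, seeded at 10,000 cells/well and left 24 h at 37 °C. Compounds were added at final 0–100 μM in 1% DMSO for 72 h. Cellular ATP was read by luminescence after 45 min lysis.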

[7] = Cytotoxicity against mouse primary glial cells assessed as reduction in cell viability after 72 hrs by luminescence based ATPlite assay; format: toxicity; details: read-out: LC50
Outline: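 Primary neuron/glia cultures from embryonic mouse brain were grown 5 days at 37 °C (5% CO2) to allow neuron formation. Compounds were then added at final 0–100 μM in 1% DMSO for 72 h. Cellular ATP was read by luminescence after 10 min with reagent at room temperature.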

[8] = Passive membrane permeability of the compound at 50 uM after 18 hrs by PAMPA; format: ADME; details: read-out: Peff
Outline: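 PAMPA: 50 μM donor solution in PBS/EtOH 70:30 over PVDF membrane precoated with PBL/dodecane (20 mg/mL); PBS/EtOH acceptor; 18 h at 20 °C without shaking; duplicates; donor and acceptor concentrations by UV absorbance corrected against vehicle.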

[9] = Dissociation constant, pKa of the compound; format: physicochemical
[10] = Selectivity ratio of pIC50 for full length recombinant human C-terminal His/Flag-tagged HDAC1 expressed in baculovirus infected Sf9 cells to pIC50 for full length recombinant human N-terminal GST tagged HDAC6 expressed in baculovirus infected Sf9 cells
[11] = Lipophilicity, log D of the compound at pH 7.4; format: physicochemical; details: buffer

Sequence of Histone deacetylase 3/Nuclear receptor corepressor 2 (HDAC3/NCoR2) (O15379 whole entry, the tested form may be a part): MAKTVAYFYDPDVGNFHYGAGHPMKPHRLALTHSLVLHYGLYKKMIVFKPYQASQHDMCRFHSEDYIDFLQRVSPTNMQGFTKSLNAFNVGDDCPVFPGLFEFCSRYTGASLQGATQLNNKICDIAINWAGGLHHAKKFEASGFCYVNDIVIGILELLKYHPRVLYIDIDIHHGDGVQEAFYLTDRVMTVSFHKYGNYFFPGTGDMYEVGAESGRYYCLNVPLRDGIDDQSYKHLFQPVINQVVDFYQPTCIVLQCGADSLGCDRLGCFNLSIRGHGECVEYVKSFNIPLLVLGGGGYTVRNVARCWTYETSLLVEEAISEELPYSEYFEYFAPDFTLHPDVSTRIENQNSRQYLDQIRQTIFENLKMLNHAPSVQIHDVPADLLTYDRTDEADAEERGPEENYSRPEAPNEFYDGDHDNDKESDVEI
Sequence of Histone deacetylase 3/Nuclear receptor corepressor 2 (HDAC3/NCoR2) (Q9Y618 whole entry, further chain, the tested form may be a part): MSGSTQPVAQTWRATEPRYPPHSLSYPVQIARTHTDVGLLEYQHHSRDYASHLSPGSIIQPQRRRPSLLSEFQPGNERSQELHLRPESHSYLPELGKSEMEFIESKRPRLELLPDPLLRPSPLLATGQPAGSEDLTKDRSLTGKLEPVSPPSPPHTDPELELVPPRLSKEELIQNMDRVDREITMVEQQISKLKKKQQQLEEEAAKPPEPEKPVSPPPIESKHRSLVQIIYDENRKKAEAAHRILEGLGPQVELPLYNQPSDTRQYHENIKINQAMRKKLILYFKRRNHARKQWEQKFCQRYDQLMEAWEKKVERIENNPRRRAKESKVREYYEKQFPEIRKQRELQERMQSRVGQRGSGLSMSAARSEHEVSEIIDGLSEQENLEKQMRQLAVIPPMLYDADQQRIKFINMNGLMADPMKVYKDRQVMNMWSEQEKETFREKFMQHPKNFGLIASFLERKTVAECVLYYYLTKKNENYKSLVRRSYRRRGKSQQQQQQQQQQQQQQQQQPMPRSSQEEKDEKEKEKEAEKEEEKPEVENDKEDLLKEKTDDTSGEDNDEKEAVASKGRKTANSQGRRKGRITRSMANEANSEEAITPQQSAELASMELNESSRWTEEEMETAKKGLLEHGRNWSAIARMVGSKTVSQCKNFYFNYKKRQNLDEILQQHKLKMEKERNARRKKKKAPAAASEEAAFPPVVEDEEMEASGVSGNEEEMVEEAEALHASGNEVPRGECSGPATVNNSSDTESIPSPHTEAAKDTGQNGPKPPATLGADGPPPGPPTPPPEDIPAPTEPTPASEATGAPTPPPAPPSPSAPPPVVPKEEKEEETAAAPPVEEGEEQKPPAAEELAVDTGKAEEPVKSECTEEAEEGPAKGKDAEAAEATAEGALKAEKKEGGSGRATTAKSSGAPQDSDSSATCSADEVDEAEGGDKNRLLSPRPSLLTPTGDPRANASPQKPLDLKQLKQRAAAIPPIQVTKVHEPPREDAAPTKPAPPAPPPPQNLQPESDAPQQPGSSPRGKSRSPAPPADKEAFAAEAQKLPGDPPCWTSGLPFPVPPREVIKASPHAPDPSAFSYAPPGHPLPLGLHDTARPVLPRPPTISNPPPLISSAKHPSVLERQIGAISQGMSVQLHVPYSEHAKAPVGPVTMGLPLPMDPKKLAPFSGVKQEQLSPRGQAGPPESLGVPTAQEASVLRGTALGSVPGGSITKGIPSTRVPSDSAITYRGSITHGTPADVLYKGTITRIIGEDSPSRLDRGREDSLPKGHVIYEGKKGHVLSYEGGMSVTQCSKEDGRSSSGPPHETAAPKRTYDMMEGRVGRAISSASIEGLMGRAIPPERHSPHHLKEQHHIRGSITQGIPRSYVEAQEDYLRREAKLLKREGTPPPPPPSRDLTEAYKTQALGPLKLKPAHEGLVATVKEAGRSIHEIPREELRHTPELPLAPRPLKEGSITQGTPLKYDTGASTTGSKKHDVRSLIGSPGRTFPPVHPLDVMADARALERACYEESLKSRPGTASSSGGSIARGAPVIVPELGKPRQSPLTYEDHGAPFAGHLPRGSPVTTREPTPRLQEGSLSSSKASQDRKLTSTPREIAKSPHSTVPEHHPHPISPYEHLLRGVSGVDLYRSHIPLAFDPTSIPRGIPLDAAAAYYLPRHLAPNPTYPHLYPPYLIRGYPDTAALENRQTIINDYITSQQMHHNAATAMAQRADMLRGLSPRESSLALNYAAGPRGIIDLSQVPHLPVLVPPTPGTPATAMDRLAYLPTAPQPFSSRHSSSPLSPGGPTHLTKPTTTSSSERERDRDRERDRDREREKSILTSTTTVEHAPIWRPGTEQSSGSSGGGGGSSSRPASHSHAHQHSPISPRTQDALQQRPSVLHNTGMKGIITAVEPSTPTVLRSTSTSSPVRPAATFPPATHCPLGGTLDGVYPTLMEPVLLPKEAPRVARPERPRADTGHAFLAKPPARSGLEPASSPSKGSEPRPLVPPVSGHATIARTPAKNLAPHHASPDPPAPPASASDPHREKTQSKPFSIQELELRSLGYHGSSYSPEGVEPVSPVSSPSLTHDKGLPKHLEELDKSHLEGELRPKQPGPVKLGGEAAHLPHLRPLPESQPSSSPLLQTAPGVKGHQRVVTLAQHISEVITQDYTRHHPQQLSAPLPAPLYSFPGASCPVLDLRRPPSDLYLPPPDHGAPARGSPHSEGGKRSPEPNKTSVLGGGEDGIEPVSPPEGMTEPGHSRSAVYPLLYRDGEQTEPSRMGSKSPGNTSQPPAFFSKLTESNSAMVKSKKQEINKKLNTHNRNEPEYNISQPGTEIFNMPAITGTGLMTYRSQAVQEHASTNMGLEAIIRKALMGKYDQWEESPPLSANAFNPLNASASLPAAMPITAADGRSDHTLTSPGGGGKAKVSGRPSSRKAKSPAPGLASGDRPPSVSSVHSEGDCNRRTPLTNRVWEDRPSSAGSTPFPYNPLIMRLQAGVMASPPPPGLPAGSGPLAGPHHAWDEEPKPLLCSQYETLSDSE
Sequence of Histone deacetylase 2 (Q92769 whole entry, the tested form may be a part): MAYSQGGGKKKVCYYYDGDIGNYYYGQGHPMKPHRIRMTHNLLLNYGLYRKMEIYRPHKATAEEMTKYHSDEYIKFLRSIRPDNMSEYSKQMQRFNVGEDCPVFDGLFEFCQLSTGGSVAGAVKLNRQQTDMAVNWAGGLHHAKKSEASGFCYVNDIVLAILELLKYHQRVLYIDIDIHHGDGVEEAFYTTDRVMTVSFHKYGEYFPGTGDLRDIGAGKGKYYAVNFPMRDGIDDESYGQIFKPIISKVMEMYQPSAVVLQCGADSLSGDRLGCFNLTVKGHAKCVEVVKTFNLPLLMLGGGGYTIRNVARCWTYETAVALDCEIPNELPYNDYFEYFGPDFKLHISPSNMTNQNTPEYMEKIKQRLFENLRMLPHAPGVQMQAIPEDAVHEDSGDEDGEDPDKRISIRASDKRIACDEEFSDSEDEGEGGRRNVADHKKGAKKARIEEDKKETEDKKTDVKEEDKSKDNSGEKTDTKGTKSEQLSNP
Sequence of Histone deacetylase 1 (Q13547 whole entry): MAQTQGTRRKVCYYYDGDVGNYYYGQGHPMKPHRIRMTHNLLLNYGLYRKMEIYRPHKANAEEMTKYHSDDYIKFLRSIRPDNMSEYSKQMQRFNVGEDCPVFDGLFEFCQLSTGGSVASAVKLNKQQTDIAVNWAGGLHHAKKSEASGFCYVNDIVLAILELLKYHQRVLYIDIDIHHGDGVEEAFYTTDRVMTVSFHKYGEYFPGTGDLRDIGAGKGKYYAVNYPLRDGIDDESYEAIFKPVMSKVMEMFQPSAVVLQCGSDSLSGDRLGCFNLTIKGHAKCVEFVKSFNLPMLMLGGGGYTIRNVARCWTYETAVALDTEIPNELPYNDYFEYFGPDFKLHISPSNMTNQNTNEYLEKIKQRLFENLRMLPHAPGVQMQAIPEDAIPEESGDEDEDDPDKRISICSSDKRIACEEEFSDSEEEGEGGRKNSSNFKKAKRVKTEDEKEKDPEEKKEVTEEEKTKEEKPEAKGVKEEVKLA

| IC50 [2] [µM] | IC50 (Histone deacetylase 1) [µM] | IC50 (Histone deacetylase 2) [µM] | IC50 [4] [µM] | pKa [9] | Structure (SMILES) | selectivity ratio [1] | IC50 [3] [µM] | Ratio pIC50 [5] | CC50 at 72 h [6] [µM] | CC50 at 72 h [7] [µM] | Papp at 18 h, 50 µM [8] [nm/s] | Ratio pIC50 [10] | logD [11] |
| --- | --- | --- | --- | --- | --- | --- | --- | --- | --- | --- | --- | --- | --- |
|  |  |  |  |  | CN1CC(=O)N2[C@H](c3ccc4c(c3)OCO4)c3[nH]c4ccccc4c3C[C@@H]2C1=O |  |  |  | 60.3 | 110 | 26.8 |  |  |
| 0.057 | 1.88 | 6.43 | 0.395 | 8.29 | CCCc1nn(C)c2c(=O)[nH]c(-c3cc(CC4CCN(c5ccc(C(=O)NO)cn5)CC4)ccc3OCC)nc12 |  |  |  |  |  |  |  |  |
| 0.017 | 0.554 | 1.86 | 0.13 |  | CCCc1nn(C)c2c(=O)[nH]c(-c3cc(C4CC(C(=O)NO)C4)ccc3OCC)nc12 (stereo not drawn) | < 0.4 |  |  |  |  | 13.7 | > 0.6 |  |
|  |  |  |  |  | O=C(CCCCCCC(=O)Nc1ccccc1)NO [VORINOSTAT] |  |  |  | 3.59 | 4.91 | 2.3 |  | 2 |
| 0.121 | > 20 | > 20 | > 20 | 8.73 | CCCc1nn(C)c2c(=O)[nH]c(-c3cc(CC4CCN(c5ccc(C(=O)NO)cc5)CC4)ccc3OCC)nc12 |  |  |  |  |  |  |  |  |
| 0.002 | 1.34 | 6.97 | 0.089 |  | CCCc1nn(C)c2c(=O)[nH]c(-c3cc(S(=O)(=O)N4CCN(Cc5ccc(/C=C/C(=O)NO)cc5)CC4)ccc3OCC)nc12 |  |  |  |  |  |  | > 1 |  |
| 0.007 | 0.063 | 0.335 | 1.25 | 7.85 | CCCc1nn(C)c2c(=O)[nH]c(-c3cc(CC4CCN(c5ncc(C(=O)NO)cn5)CC4)ccc3OCC)nc12 | < 0.4 | 0.051 | 1.4 |  |  | 4.1 |  |  |

| Structure (SMILES) | IC50 [2] [µM] | IC50 (Histone deacetylase 1) [µM] | IC50 (Histone deacetylase 2) [µM] | IC50 [4] [µM] | pKa [9] | selectivity ratio [1] | IC50 [3] [µM] | Ratio pIC50 [5] | CC50 at 72 h [6] [µM] | CC50 at 72 h [7] [µM] | Papp at 18 h, 50 µM [8] [nm/s] | Ratio pIC50 [10] | logD [11] |
| --- | --- | --- | --- | --- | --- | --- | --- | --- | --- | --- | --- | --- | --- |
| CCCc1nn(C)c2c(=O)[nH]c(-c3cc(S(=O)(=O)N4CCN(c5ncc(C(=O)NO)cn5)CC4)ccc3OCC)nc12 | 0.003 | 0.008 | 0.117 | 0.268 |  | < 0.4 | 0.036 | > 1 | 1.46 | 2.15 | 7.2 |  |  |
| CCCc1nn(C)c2c(=O)[nH]c(-c3cc(S(=O)(=O)NC4CCN(c5ncc(C(=O)NO)cn5)CC4)ccc3OCC)nc12 | 0.0006 | 0.057 | 0.341 | 0.059 |  | < 0.4 | 0.054 |  | 11.9 | 4.95 | 1 |  |  |
| CCCc1nn(C)c2c(=O)[nH]c(-c3cc(S(=O)(=O)Nc4ccc(/C=C/C(=O)NO)cc4)ccc3OCC)nc12 | 0.001 | 0.356 | 1.31 | 0.084 |  | < 0.4 |  |  | 27.4 | 30.3 | 2.3 |  |  |
| CCCc1nn(C)c2c(=O)[nH]c(-c3cc(N4CCC(CC(=O)NO)CC4)ccc3OCC)nc12 | 0.065 | 5.86 | > 20 | 1.09 |  | < 0.4 |  |  | 88.7 | > 100 | 4.9 |  |  |

— ChEMBL document CHEMBL3860059, “Design, Synthesis, and Biological Evaluation of First-in-Class Dual Acting Histone Deacetylases (HDACs) and Phosphodiesterase 5 (PDE5) Inhibitors for the Treatment of Alzheimer's Disease” (J Med Chem, 2016)
